Results published in ChEMBL document CHEMBL3232740, “Differences in conformational dynamics between Plasmodium falciparum and human Hsp90 orthologues enable the structure-based discovery of pathogen-selective inhibitors” (J Med Chem, 2014).
Each block holds one molecule with its values, some of them ahead of it. Active and inactive are the calls of the source. The rule behind the calls is not given here.

Legend:
[1] = Inhibition of Plasmodium falciparum HSP90 ISG-LGA mutant expressed in yeast assessed as growth inhibition of host after 72 hrs
How it was run: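 Host was an isogenic S. cerevisiae strain derived from DP533 (Δhsc82 Δhsp82 pdr5), carrying Flag-tagged PfHsp90 ISG-LGA/K313Q from a low-copy plasmid as its only Hsp90. Cultures were diluted to OD600 0.1 in minimal medium with 2% DMSO. OD600 was read every 30 min for 72 h. Growth % was maximal growth-curve slope relative to solvent-only; IC50 from triplicate dose-response.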

Plasmodium falciparum = experiment: Antiplasmodial activity against Plasmodium falciparum NF54 infected in human erythrocytes assessed as growth inhibition by [3H]hypoxanthine incorporation assay; format: functional, organism-based
HSP90 = biological target: T1, HSP90 (Plasmodium falciparum 3D7, UniProt Q8IL32); experiment: Binding affinity to N-terminal FLAG-tagged Plasmodium falciparum recombinant HSP90 (1 to 223) expressed in Escherichia coli BL21(DE3) by microscale thermophoresis assay
T1 sequence (Q8IL32 whole entry): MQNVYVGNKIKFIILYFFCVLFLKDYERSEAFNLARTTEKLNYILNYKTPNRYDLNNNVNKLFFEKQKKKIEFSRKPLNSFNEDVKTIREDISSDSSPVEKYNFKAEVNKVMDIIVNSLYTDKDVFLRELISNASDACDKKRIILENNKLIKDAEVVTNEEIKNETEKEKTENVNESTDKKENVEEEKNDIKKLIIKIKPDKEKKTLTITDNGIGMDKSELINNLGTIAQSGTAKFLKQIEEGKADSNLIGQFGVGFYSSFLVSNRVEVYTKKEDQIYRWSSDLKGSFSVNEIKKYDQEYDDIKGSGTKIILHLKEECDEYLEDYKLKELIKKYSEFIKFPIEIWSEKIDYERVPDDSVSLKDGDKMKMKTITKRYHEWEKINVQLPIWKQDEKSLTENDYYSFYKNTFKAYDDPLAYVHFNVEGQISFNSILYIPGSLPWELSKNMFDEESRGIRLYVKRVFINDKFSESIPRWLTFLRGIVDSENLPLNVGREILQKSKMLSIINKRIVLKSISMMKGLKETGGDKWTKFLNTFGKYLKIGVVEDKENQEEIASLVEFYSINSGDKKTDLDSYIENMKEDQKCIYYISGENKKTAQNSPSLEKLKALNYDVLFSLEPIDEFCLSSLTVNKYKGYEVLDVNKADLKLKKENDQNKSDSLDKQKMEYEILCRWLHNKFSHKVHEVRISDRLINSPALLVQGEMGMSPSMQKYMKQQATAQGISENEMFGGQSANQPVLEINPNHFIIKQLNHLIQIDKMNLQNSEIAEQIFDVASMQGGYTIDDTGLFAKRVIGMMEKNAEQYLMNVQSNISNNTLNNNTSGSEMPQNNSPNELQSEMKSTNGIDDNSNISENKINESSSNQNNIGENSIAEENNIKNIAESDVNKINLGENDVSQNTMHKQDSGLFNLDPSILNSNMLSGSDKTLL
How it was run: (§1)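 Recombinant Pf Hsp90 proteins were expressed in E. coli BL21 DE3 pLysS in LB, induced with 0.5 mM IPTG for 18 h at 20 °C. They were purified by His-affinity then size exclusion, keeping the 33 kDa fractions. Ligand was titrated in 1:1 dilutions against 100 nM protein with 5% DMSO. MST was run at 40% LED and 40% MST power.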

L6 = experiment: Cytotoxicity against rat L6 cells after 72 hrs by Alamar Blue assay; format: cell-based
[2] = Binding affinity to N-terminal FLAG-tagged Plasmodium falciparum recombinant HSP90 R98K mutant expressed in Escherichia coli BL21(DE3) by microscale thermophoresis assay; how it was run: as §1
[3] = Ratio of IC50 for rat L6 cells to IC50 for Plasmodium falciparum NF54
How it was run: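 Ratio of two IC50s. P. falciparum NF54 was grown in human erythrocytes (Trager–Jensen) for a 72 h assay window, with growth read as [3H]hypoxanthine incorporation. Cytotoxicity was measured in rat skeletal myoblast L6 cells.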

[4] = test system: Heat-shock protein (Plasmodium falciparum), Q25869 [K313Q]; experiment: Inhibition of Plasmodium falciparum HSP90 K313Q mutant expressed in yeast assessed as growth inhibition of host at 100 uM after 72 hrs
Heat-shock protein (Plasmodium falciparum), Q25869 [K313Q], sequence (Q25869 whole entry K313Q): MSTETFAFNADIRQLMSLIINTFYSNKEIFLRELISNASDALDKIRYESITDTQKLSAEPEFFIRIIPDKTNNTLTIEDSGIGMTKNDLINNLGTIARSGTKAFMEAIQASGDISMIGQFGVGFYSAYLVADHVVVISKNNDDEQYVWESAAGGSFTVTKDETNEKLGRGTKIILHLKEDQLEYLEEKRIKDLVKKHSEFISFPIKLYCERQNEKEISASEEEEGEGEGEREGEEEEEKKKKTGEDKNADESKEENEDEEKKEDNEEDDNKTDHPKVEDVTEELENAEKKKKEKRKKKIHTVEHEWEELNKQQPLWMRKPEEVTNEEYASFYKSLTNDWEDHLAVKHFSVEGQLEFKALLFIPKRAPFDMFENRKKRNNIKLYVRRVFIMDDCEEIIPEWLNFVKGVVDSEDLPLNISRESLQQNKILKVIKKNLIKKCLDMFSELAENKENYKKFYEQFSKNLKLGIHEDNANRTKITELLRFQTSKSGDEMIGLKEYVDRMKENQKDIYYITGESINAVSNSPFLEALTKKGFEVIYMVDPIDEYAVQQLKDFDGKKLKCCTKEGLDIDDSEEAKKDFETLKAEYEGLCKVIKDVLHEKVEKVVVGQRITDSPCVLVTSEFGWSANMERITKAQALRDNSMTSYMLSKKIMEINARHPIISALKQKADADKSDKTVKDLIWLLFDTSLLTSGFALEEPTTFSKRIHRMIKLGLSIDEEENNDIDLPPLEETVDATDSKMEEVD

[5] = Binding affinity to N-terminal FLAG-tagged Plasmodium falciparum recombinant HSP90 ISG-LGA mutant expressed in Escherichia coli BL21(DE3) by microscale thermophoresis assay; how it was run: as §1

Compound: COCC(=O)Nc1c(C(=O)OC)n(CCC(C)C)c2ncc(NC(C)CCC=C(C)C)cc12 (racemic)
IC50 [1]: 61.2 µM
IC50 (Plasmodium falciparum; Plasmodium falciparum, NF54): 5.75 µM
Kd (HSP90): 14.1 µM
IC50 (L6; Rattus norvegicus, L6, 72 h): 63 µM
Kd [2]: 16.5 µM
Ratio IC50 [3]: >10

Kd (HSP90): 115 µM
Compound: COCC(=O)Nc1c(C(=O)OC)n(C)c2ncc(NC(C)CCC=C(C)C)cc12 (racemic)

Compound: COCC(=O)Nc1c(C(=O)OC)n(CCC(C)C)c2ncc(NC(C)C)cc12
IC50 (Plasmodium falciparum; Plasmodium falciparum, NF54): 13.8 µM
Kd (HSP90): 175 µM
IC50 (L6; Rattus norvegicus, L6, 72 h): 56 µM
Ratio IC50 [3]: 4

Compound: COCC(=O)Nc1c(C(=O)OC)n(CCC(C)C)c2ncc(NC3CCCCCCC3)cc12
IC50 (Plasmodium falciparum; Plasmodium falciparum, NF54): 5.02 µM
Kd (HSP90): 25.4 µM
IC50 (L6; Rattus norvegicus, L6, 72 h): 56 µM
Ratio IC50 [3]: >10

Compound: COCCn1c(C(=O)OC)c(NC(=O)Cc2ccccc2)c2cc(NC3CCCCCCC3)cnc21
inhibition [4]: Active

Compound: COC1=C2C[C@@H](C)C[C@H](OC)[C@H](O)[C@@H](C)/C=C(\C)[C@H](OC(N)=O)[C@@H](OC)/C=C\C=C(/C)C(=O)NC(=CC1=O)C2=O [GELDANAMYCIN]
Kd [5]: 0.103 µM
IC50 (Plasmodium falciparum): 0.148 µM
IC50 (L6; l6): 6 µM
